This note sets out measurements from ChEMBL document CHEMBL1828630, “Design, synthesis and vasorelaxant evaluation of novel coumarin-pyrimidine hybrids” (Bioorg Med Chem, 2011).

The first assay relates to Aorta. Put plainly: Vasorelaxant activity in Wistar rat thoracic aortic ring assessed as inhibition of norepinephrine hydrochloride-induced contraction treated after noradrenaline challenge.
Conditions: not given; call rule not given here
The format is functional, tissue-based. The procedure, abridged: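 Aortic ring preparations held under resting tension below 2 g and allowed to stabilise for 2 h. Contraction to norepinephrine hydrochloride (10^-6 M) was recorded before and after exposure to increasing concentrations of test compound. Tension was measured isometrically. Compounds were taken from 0.01 M DMSO stocks, and DMSO-alone controls were run at matching concentrations. Activity was reported as IC50.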
`COc1ccc2ccc(=O)oc2c1C(=O)/C=C/c1ccc(C)cc1`: the IC50 entry is given as “Not Active”.
On the same count and under the same terms, in the case of `COc1ccc2ccc(=O)oc2c1-c1cc(-c2ccc([N+](=O)[O-])cc2)nc(N)n1` it was “Not Active”; in that of `Cc1cc(-c2ccccc2)nc(Nc2ccc3oc(=O)ccc3c2)n1`, “Not Active”.

The same assay, now with this note: Rattus norvegicus, Wistar, Aorta; read-out: IC50.
With `COc1ccc2ccc(=O)oc2c1-c1cc(-c2ccc(C(F)(F)F)cc2)nc(N)n1`, the IC50 stood at 1060 µM.
On the same count and under the same terms, under `COc1ccc2ccc(=O)oc2c1C(C)=O` stands 479 µM; under `COc1ccc2ccc(=O)oc2c1-c1cc(-c2ccccc2)nc(N)n1`, 800 µM.
Still for that read-out and setting: in the case of `COc1ccc2ccc(=O)oc2c1-c1cc(-c2ccc(C)o2)nc(N)n1` it was 1230 µM; in that of `COc1cc2nc(N3CCN(C(=O)c4ccco4)CC3)nc(N)c2cc1OC` [PRAZOSIN], 487 µM.
The same measure, in the same setting: under `N#Cc1c(-c2ccccc2)nc(Nc2ccc3oc(=O)ccc3c2)[nH]c1=O` stands 547 µM.
Take `N=C(N)Nc1ccc2oc(=O)ccc2c1`: the IC50 was 418 µM.
Still for that read-out and setting: in the case of `COc1ccc2ccc(=O)oc2c1-c1cc(-c2ccc(C)cc2)nc(N)n1` it was 932 µM; in that of `COc1ccc2ccc(=O)oc2c1-c1cc(-c2cccs2)nc(N)n1`, 650 µM.
Same read-out and setting: in the case of `N#Cc1c(N)nc(Nc2ccc3oc(=O)ccc3c2)nc1-c1ccccc1` it was 595 µM.
The same measure, in the same setting: under `Cc1cc(C)nc(Nc2ccc3oc(=O)ccc3c2)n1` stands 411 µM; under `COc1ccc2ccc(=O)oc2c1C(=O)/C=C/c1ccc([N+](=O)[O-])cc1`, 700 µM.
On to `Nc1ccc2oc(=O)ccc2c1`, for which the IC50 is 532 µM.
Still for that read-out and setting: in the case of `COc1ccc2ccc(=O)oc2c1C(=O)/C=C/c1ccc(SC)cc1` it was 705 µM; in that of `O=c1cc(O)nc(Nc2ccc3oc(=O)ccc3c2)[nH]1`, 816 µM.
On the same count and under the same terms, under `Cc1cc(=O)[nH]c(Nc2ccc3oc(=O)ccc3c2)n1` stands 700 µM; under `COc1ccc2ccc(=O)oc2c1C(=O)/C=C/c1cccs1`, 371 µM; under `O=c1ccc2cc(Nc3nc(Cl)cc(Cl)n3)ccc2o1`, 453 µM.
On the same count and under the same terms, under `N/C(=N/O)c1c(N)nc(Nc2ccc3oc(=O)ccc3c2)nc1-c1ccccc1` stands 468 µM; under `CCN(CC)c1ccc(-c2nc(Nc3ccc4oc(=O)ccc4c3)[nH]c(=O)c2C#N)cc1`, 421 µM; under `COc1ccc2ccc(=O)oc2c1C(=O)/C=C/c1ccccc1`, 526 µM.
Regarding `Cc1cc(Cl)nc(Nc2ccc3oc(=O)ccc3c2)n1`, the IC50 stood at 468 µM.
Same read-out and setting: under `CCN(CC)c1cc(C)nc(Nc2ccc3oc(=O)ccc3c2)n1` stands 495 µM; under `Cc1nc(Nc2ccc3oc(=O)ccc3c2)nc(Cl)c1CCCl`, 700 µM; under `COc1ccc2ccc(=O)oc2c1C(=O)/C=C/c1ccc(C)o1`, 566 µM.
With `COc1ccc2ccc(=O)oc2c1C(=O)/C=C/c1ccc(C(F)(F)F)cc1`, the IC50 is 374 µM.
Same read-out and setting: under `COc1ccc2ccc(=O)oc2c1-c1cc(-c2ccc(SC)cc2)nc(N)n1` stands 1140 µM.
Turning to `N/C(=N/O)c1c(-c2ccccc2)nc(Nc2ccc3oc(=O)ccc3c2)[nH]c1=O`, the IC50 stood at 466 µM.

The assay is the same for the next values; noted with them: Rattus norvegicus, Wistar, Aorta; read-out: pIC50 (converted).
Take `COc1ccc2ccc(=O)oc2c1-c1cc(-c2ccccc2)nc(N)n1`: the IC50 is 1250 µM.
Still for that read-out and setting: under `COc1ccc2ccc(=O)oc2c1-c1cc(-c2ccc(C)cc2)nc(N)n1` stands 1070 µM; under `COc1ccc2ccc(=O)oc2c1-c1cc(-c2ccc(SC)cc2)nc(N)n1`, 876 µM.
